Reference: ChEMBL document CHEMBL4376891, “Benzenesulfonamide Derivatives as Calcium/Calmodulin-Dependent Protein Kinase Inhibitors and Antiviral Agents against Dengue and Zika Virus Infections” (J Med Chem, 2020)
The source made the active and inactive calls. The rule behind the calls is not given here.

Tests used:
[1] = system: Zika virus; test: Antiviral activity against Zika virus infected in human BE(2)-C cells assessed as reduction in NS3 protein expression at 3.125 to 6.25 uM treated during 3 to 24 hrs post infection by Western blot analysis; format: functional, organism-based
How it was run: (§1)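 Time-of-addition design: BE(2)C cells were infected with DENV-2 or ZIKV at MOI 1. Compound at 3.125 or 6.25 μM was present either during adsorption (0–3 hpi) or afterward (3–24 hpi). Viral protein was immunoblotted against actin, with the ratio as % of the solvent control.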

[2] = system: dengue virus type 2; test: Antiviral activity against Dengue virus 2 infected in human BE(2)-C cells assessed as NS3 protein expression at 6.25 uM treated during 0 to 3 hrs post infection by Western blot analysis (reference value: 100%); format: functional; how it was run: as §1
[3] = system: dengue virus type 2; test: Antiviral activity against Dengue virus 2 infected in human BE(2)-C cells transfected with shLacZ assessed as NS3 protein expression at 3.125 uM incubated for 48 hrs by Western blot analysis (reference value: 100%); format: functional
[4] = system: dengue virus type 2; test: Antiviral activity against Dengue virus 2 infected in human BE(2)-C cells assessed as NS3 protein expression at 3.125 uM treated during 3 to 24 hrs post infection by Western blot analysis (reference value: 100%); format: functional; how it was run: as §1
[5] = system: Zika virus; test: Antiviral activity against Zika virus infected in human BE(2)-C cells assessed as NS3 protein expression at 12.5 uM incubated for 48 hrs by Western blot analysis (reference value: 100%); format: functional
How it was run: (§2)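 BE(2)C cells were infected with ZIKV PRVABC59 at MOI 0.1 for 48 h, with or without compound at increasing concentrations. Viral protein was immunoblotted with actin as loading control. The band-density ratio was given as % of the solvent control. Mean ± SD, 3 independent experiments.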

[6] = system: dengue virus type 2; test: Antiviral activity against Dengue virus 2 infected in human BE(2)-C cells assessed as NS3 protein expression at 1.56 uM incubated for 48 hrs by Western blot analysis (reference value: 100%); format: functional
How it was run: (§3)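 BE(2)C neuroblastoma cells in RPMI 1640 with 10% FBS were infected with DENV-2 PL046 at MOI 0.1 for 48 h, without or with compound at increasing concentrations. NS3 was immunoblotted with actin as loading control. The NS3:actin densitometry ratio was expressed as % of the DMSO control. Mean ± SD of 3 independent experiments.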

[7] = system: dengue virus type 2; test: Antiviral activity against Dengue virus 2 infected in human BE(2)-C cells transfected with shCaMKIIalpha assessed as NS3 protein expression at 3.125 uM incubated for 48 hrs by Western blot analysis (reference value: 100%); format: functional
[8] = system: dengue virus type 2; test: Antiviral activity against Dengue virus 2 infected in human BE(2)-C cells assessed as NS3 protein expression at 0.39 uM incubated for 48 hrs by Western blot analysis (reference value: 100%); format: functional; how it was run: as §3
[9] = system: Zika virus; test: Antiviral activity against Zika virus infected in human BE(2)-C cells assessed as reduction in viral entry at 3.125 to 6.25 uM incubated for 90 mins by plaque-forming assay relative to control; format: functional; set-up: scale not given: the % may be the effect or the level left
How it was run: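 Virus entry: BE(2)C cells were incubated with DENV-2 or ZIKV for 90 min at 4 °C and washed cold. Cells were then treated with 3.125 or 6.25 μM compound at 37 °C for 1 h. Non-internalized virus was inactivated with 0.1 M glycine, pH 3, for 5 min. Cells were lysed by needle passage, and internalized virus was titrated by plaque assay. Mean ± SD, n = 3.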

[10] = system: Zika virus; details: 3.125 to 6.25 uM
[11] = system: Zika virus; test: Antiviral activity against Zika virus infected in human BE(2)-C cells assessed as NS3 protein expression at 3.125 uM incubated for 48 hrs by Western blot analysis (reference value: 100%); format: functional; how it was run: as §2
[12] = system: dengue virus type 2; test: Antiviral activity against Dengue virus 2 infected in human BE(2)-C cells assessed as NS3 protein expression at 3.125 uM treated during 0 to 3 hrs post infection by Western blot analysis (reference value: 100%); format: functional; how it was run: as §1
[13] = system: dengue virus type 2; test: Antiviral activity against DENV-2 NGC-N infected in Stat1-/- mouse assessed as improvement in mouse survival by measuring median survival time at 4 mg/kg, po dosed 8 hrs after infection and ending at day 6 after infection (8 hrs delay) (reference value: 10 days); format: functional
[14] = system: dengue virus type 2; test: Antiviral activity against Dengue virus 2 infected in human BE(2)-C cells assessed as NS3 protein expression at 6.25 uM incubated for 48 hrs by Western blot analysis (reference value: 100%); format: functional; how it was run: as §3
[15] = system: Sindbis virus; test: Antiviral activity of eGFP-fused Sindbis virus infected in human HMC3 cells at 0.781 to 12.5 uM incubated for 24 hrs by immunofluorescence microscopy; format: functional, organism-based
[16] = system: Zika virus; test: Antiviral activity against Zika virus infected in Stat1-/- mouse assessed as time delay in virus-induced mouse mortality at 8 mg/kg/day, po dosed immediately following viral infection followed by daily dosing for 6 days (reference value: 13 days); format: functional
[17] = system: BE(2)-C; test: Cytotoxicity against human BE(2)-C cells assessed as reduction in cell viability up to 12.5 uM incubated overnight by trypan blue assay relative to control; format: cell-based
How it was run: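 Viable BE(2)C cell number after overnight exposure to compound up to 12.5 μM, counted by trypan blue exclusion; expressed as percent of solvent control, mean ± SD of 3 independent experiments.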

[18] = system: Zika virus; test: Antiviral activity against Zika virus infected in human BE(2)-C cells assessed as NS3 protein expression at 6.25 uM incubated for 48 hrs by Western blot analysis (reference value: 100%); format: functional; how it was run: as §2
[19] = system: Zika virus; test: Antiviral activity against Zika virus infected in human BE(2)-C cells assessed as reduction inNS3 protein expression at 3.125 to 6.25 uM treated during 0 to 3 hrs post infection by Western blot analysis; format: functional, organism-based; how it was run: as §1
[20] = system: dengue virus type 2; test: Antiviral activity against DENV-2 NGC-N infected in Stat1-/- mouse assessed as overall mouse survival at 8 mg/kg, po dosed immediately following viral infection followed by daily dosing for 6 days (reference value: 0%); format: functional; details: 144 h
[21] = system: dengue virus type 2; test: Antiviral activity against Dengue virus 2 infected in human BE(2)-C cells transfected with shLacZ assessed as NS3 protein expression at 6.25 uM incubated for 48 hrs by Western blot analysis (reference value: 100%); format: functional
[22] = system: dengue virus type 2; test: Antiviral activity against Dengue virus 2 infected in human HMC3 cells assessed as reduction in viral progeny production at 1.56 to 12.5 uM incubated for 48 hrs by Virus titer assay; format: functional, organism-based
How it was run: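 Human microglial HMC3 cells in MEM with 10% FBS were infected with DENV-2 PL046 at MOI 0.1 for 48 h in the presence of noncytotoxic compound concentrations. Progeny virus was titrated by plaque assay on BHK-21 cells, expressed as log PFU/mL.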

[23] = system: Zika virus; test: Antiviral activity against Zika virus infected in human BE(2)-C cells assessed as NS3 protein expression at 3.125 uM treated during 3 to 24 hrs post infection by Western blot analysis (reference value: 100%); format: functional; how it was run: as §1
[24] = system: dengue virus type 2; test: Antiviral activity against DENV-2 NGC-N infected in Stat1-/- mouse assessed as improvement in overall mouse survival at 4 mg/kg, po dosed 8 hrs after infection and ending at day 6 after infection (8 hrs delay) relative to control; format: functional
[25] = system: dengue virus type 2; test: Antiviral activity against Dengue virus 2 infected in human HMC3 cells assessed as reduction in NS3 protein expression at 1.56 to 12.5 uM incubated for 24 hrs by immunofluorescence microscopy; format: functional, organism-based

`COc1ccc(S(=O)(=O)N(CCCC(=O)C2CCCCCC2)c2ccccc2)cc1` was tested, and the Activity [1] was “inactive”, the Activity [2] was 27.3% and the Activity [3] was 62.2%. For the same compound, the Activity [4] was 78.3%, the Activity [5] was 0.1% and the Activity [6] was 75.2%. The Activity [7] was 95.1%, the Activity [8] was 90.8% and the Activity [9] was 80%. For the same compound, the inhibition [10] was “inactive”, the Activity [11] was 49.7% and the Activity [12] was 72.5%. The MST [13] was 22 days, the Activity [14] was 23.1% and the Activity [15] was “Active”. For the same compound, the Time [16] was 18 days, the Activity [17] was “Non-Toxic” and the Activity [18] was 4.1%. For the same compound, the Activity [19] was “Dose-dependent effect”, the survival at 8 mg/kg [20] was 60% and the Activity [21] was 34.6%. For the same compound, the Activity [22] was “Active”, the Activity [23] was 97.2% and the Activity [24] was 40%. For the same compound, the Activity [25] was “Active”.
